OX1R antag-1: OX1R (HCRTR1) antagonists, primary screen, fluorescence, CHO/OX1R cells, Fluo-8 calcium, orexin A; Orexin/Hypocretin receptor type 1 (Homo sapiens), O43613; Fluo-8 calcium fluorescence; inhibition, % at 5 µM; 0.43% of 330,000 active;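 active means inhibition above its plate's threshold, mean inhibition of all tested compounds on the plate plus 3 SD, cut at about 37% in these data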;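 further: 0% = orexin A challenge wells and 100% = SB-334867-A antagonist wells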
TAAR1 agonist: human TAAR1 agonists, primary screen, Fluo-8 calcium fluorescence, CHO RD-HGA16 cells; vehicle wells 0%, saturating PEA agonist 100%; Trace amine-associated receptor 1 (Homo sapiens), Q96RJ0; 0.99% of 360,000 active; activation, % at 3 µM;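 active means activation above the mean activation of all test compounds in the run plus 3 SD, cut at about 38% in these data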
Target sequence (Q96RJ0 whole entry, looked up): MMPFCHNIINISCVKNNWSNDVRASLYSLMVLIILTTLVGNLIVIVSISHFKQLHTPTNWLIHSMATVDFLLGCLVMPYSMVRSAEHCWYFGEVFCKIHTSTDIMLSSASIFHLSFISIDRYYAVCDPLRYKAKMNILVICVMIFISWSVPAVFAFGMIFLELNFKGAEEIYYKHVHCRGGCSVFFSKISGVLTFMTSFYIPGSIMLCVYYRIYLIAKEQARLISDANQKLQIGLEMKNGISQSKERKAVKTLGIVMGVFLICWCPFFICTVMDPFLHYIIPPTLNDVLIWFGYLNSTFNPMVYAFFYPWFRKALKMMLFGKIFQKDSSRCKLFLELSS
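System: CHO RD-HGA16 cells carrying human TAAR1 plus Gα16; Incubation: 17-24 h seeding, 75 min 37 °C dye, 30 min RT; Measured by: Fluo-8 fluorescence, 5 s baseline then 140 s kinetic read; Control set: DMSO and PEA EC100; Replication: single well for each compound.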
OX1R antag-2: antagonists of human orexin 1 receptor (OX1R). Orexin/Hypocretin receptor type 1 (Homo sapiens), O43613. OX1R-expressing cells, FRET antagonist read-out. inhibition, % at 6.6 µM. 1.8% of 330,000 active. AID 485270, 2010; in the data active means inhibition mostly above about 38%, no sharp cut-off; inactive means mostly below about 40%;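 further: 0% = agonist challenge alone and 100% = reference antagonist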
TAAR1 antagonist: human TAAR1 antagonists, primary screen, Fluo-8 calcium fluorescence, CHO RD-HGA16 cells | Trace amine-associated receptor 1 (Homo sapiens), Q96RJ0 | antagonist | inhibition, % at 3 µM | 1.5% of 360,000 active;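 active means inhibition above a per-plate cutoff, the mean inhibition of test compounds on that plate plus 3 SD, cut at about 49% in these data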;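 further: 0% = DMSO plus EC80 beta-PEA response and 100% = DMSO alone without agonist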
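Assay system: RD-HGA16 CHO cells with stable hTAAR1 and Gα16 / Reagent: EC80 β-phenethylamine stimulus / Doses: 3 µM, single point / Timing: dye loading 75 min at 37 °C, then 30 min room temperature / Measured by: Fluo-8 intracellular calcium dye fluorescence, real-time kinetic reads / Controls: vehicle wells and EC80 agonist wells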
CHO parental Ca: ATP-evoked calcium signal inhibitors, parental CHO, primary screen, counter-screen for OX1R antagonist project, cell-based, fluorescence, Fluo-8 calcium dye; parental CHO-K1, ATP-induced calcium, Fluo-8 fluorescence; inhibition, % at 5.6 µM; 0.63% of 330,000 active;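 active means inhibition above that plate's mean sample inhibition plus 3 SD, cut at about 26% in these data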;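 further: 0% = ATP-challenged DMSO wells and 100% = DMSO wells without ATP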
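Test system: parental CHO cells; detection: calcium-sensitive Fluo-8 fluorescence; evaluation: percent inhibition of calcium signal; also added: ATP as calcium-mobilizing challenge; repeats: one well per compound; control set: ATP-challenged DMSO wells low, unchallenged DMSO wells high; compound: single nominal dose of 5.6 µM per compound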
GalR3 antagonist: GalR3 antagonists in HEK293 cells, primary screen, cell-based, fluorescence readout | inhibition, % at 3 µM | HEK293 GalR3-CNG cAMP membrane potential fluorescence; galR3 body fused to GalR1 C-terminus | AID 651719, 2012 | 0.44% of 360,000 active | Galanin receptor type 3 (Homo sapiens), O60755;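 active means inhibition above the screen-wide average plus 3 SD, cut at about 13% in these data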;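 further: forskolin and galanin both at EC90 stimulate the cells; cAMP rise reported by CNG channel membrane potential dye signal; 0% = forskolin plus galanin with DMSO and 100% = forskolin alone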
Target sequence (O60755 1-299 limits assumed): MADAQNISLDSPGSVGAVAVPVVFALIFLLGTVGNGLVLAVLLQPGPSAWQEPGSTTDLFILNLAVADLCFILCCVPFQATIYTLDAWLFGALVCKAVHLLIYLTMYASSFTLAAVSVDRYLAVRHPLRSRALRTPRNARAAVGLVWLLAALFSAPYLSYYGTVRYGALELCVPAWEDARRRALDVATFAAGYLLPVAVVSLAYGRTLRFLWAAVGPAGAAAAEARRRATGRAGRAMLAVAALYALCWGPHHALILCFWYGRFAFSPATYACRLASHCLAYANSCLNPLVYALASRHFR
OX1R HTRF conf: OX1R (HCRTR1) antagonists, confirmation, cell-based, HTRF; 49% of 1,800 active; shares compounds with OX1R antag-2; OX1R-expressing cells, HTRF antagonist assay; inhibition, % at 6.6 µM; in the data active means inhibition above about 55%;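 further: CHO cells expressing OX1R stimulated with orexin A at about EC80; 0% = agonist challenge alone and 100% = reference antagonist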
CHO-K1 HTRF cnt: signal inhibition in parental CHO-K1 cells, counter-screen for OX1R antagonist project, cell-based, HTRF; shares compounds with OX1R antag-2; HTRF counterscreen; inhibition, % at 6.6 µM; 48% of 1,800 active; in the data active means inhibition above about 17%;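 further: 0% = agonist challenge with vehicle and 100% = vehicle alone without agonist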
Numbers without * were called inactive; nt = no result shown. Most compounds without a hit are left out; they make up all but 4.2% or so of the library.

SMILES	OX1R antag-1	TAAR1 agonist	OX1R antag-2	TAAR1 antagonist	CHO parental Ca	GalR3 antagonist	OX1R HTRF conf	CHO-K1 HTRF cnt
O=C1C(N2CCOCC2)=C(n2nnc3ccccc32)C(=O)c2ccccc21	-22.5	5.5	188.8*	4.2	-10.2	-5.2	52.4	75.1*
O=C(CCCOc1ccccc1)Nc1cccc(S(=O)(=O)N2CCCCC2)c1	2.9	6.4	7.0	5.5	-17.8	-6.5	nt	nt
N#Cc1c(F)cccc1N1CCC(C#N)CC1	-7.5	1.2	8.2	-34.8	-4.9	3.9	nt	nt
CCOC(=O)c1c(C)nc2c3ccccc3ccn12	1.4	15.0	90.4*	-11.4	-20.4	-2.0	58.2*	-6.2
Cc1cccc(C(=O)CC(=O)c2cc(Cl)ccc2O)c1	-22.3	nt	11.2	nt	-16.0	nt	nt	nt
CC(C)c1ccc(NC(=O)CCCN2C(=S)NC(C)(C)CC2C)cc1 (configuration not stated)	-29.3	-1.2	99.5*	-22.0	-19.7	3.3	16.4	10.0
Nc1cc(N)nc(SCc2ccccc2Cl)n1	nt	3.9	nt	14.7	nt	-8.1	nt	nt
Cc1nn(C(=O)CCC(=O)NCc2cccc(F)c2)c2ccccc12	3.7	3.1	5.3	-1.5	-0.1	-7.5	nt	nt
CCN(c1cc(C)cc(C)c1)S(=O)(=O)c1nnc(NC(=O)C(C)(C)C)s1	nt	-2.2	nt	-6.7	nt	-11.2	nt	nt
Nc1nc2ccccc2n1/N=C/c1ccc([N+](=O)[O-])s1	-4.2	30.9	78.1*	-11.4	-4.0	1.9	26.6	26.9*
COCCn1c(N)c(C#N)c2nc3ccccc3nc21	1.1	2.8	26.8	1.6	-7.4	-1.7	nt	nt
O=C(COc1ncnc2cc([N+](=O)[O-])ccc12)NCc1ccc2c(c1)OCO2	-17.3	5.5	80.7*	-0.2	-9.6	-1.3	34.4	44.9*
O=C(/C=C/c1ccccc1)c1ccc2c(c1)OCO2	-13.5	0.9	6.4	-19.8	-21.1	-2.4	nt	nt
Cc1ccc2nc3c(cc(C(=O)NCCc4ccccc4)c(=N)n3CCCN3CCOCC3)c(=O)n2c1	-12.8	1.9	114.9*	1.0	4.8	-7.7	68.2*	68.7*
O=C(c1ccccc1NS(=O)(=O)c1cccc([N+](=O)[O-])c1)N1CCCC1	-0.1	-0.1	77.9*	-4.8	-10.7	0.2	20.3	6.7
Cc1ccc(NCN2C(=O)c3ccccc3C2=O)c(C)n1	nt	1.1	nt	-12.3	nt	3.4	nt	nt
CCOC(=O)c1c(-c2ccccc2)oc2ccc(OCC(=O)NNC(=O)CCCC(=O)O)cc12	nt	0.9	nt	-8.9	nt	-7.5	nt	nt
COc1cc(SC)ccc1C(=O)Nc1ccc2ncccc2c1	-1.2	2.4	89.8*	8.7	-23.1	-11.6	85.9*	14.2
COc1ccc(C(=O)NCCN2C(=O)S/C(=C\c3cccnc3)C2=O)c(OC)c1OC	-14.1	4.2	82.2*	13.7	-20.1	-8.3	57.8*	23.6*
O=C(Nc1cccc2c1C(=O)NC2=O)c1cccc(N2C(=O)CCC2=O)c1	-25.4	2.7	29.4	14.6	-15.9	3.5	nt	nt
COc1ccc2c(c1)C(C)CC(C)(C)N2C(=O)CSc1nc2ccccc2s1 (configuration not stated)	-3.3	2.6	36.1	15.2	-20.2	-5.7	nt	nt
CCO/C(C)=N/n1c2nc3ccccc3nc2c2c(=O)n(C3CCCC3)c(C)nc21	-34.4	7.6	99.5*	12.2	-11.2	-2.8	19.7	36.5*
O=C(O)c1ccc(/C=N\Nc2ccc(S(=O)(=O)N3CCOCC3)cc2[N+](=O)[O-])cc1	-6.6	0.4	8.4	-20.0	-10.6	0.5	nt	nt
CN(CCO)c1cc(N2CCN(C(=O)c3ccco3)CC2)c2nonc2c1[N+](=O)[O-]	1.6	-0.1	106.9*	-5.6	3.0	-2.9	43.5	48.4*
COc1ccc(CCNC(=O)C(=O)c2cn(CC(=O)N3CCOCC3)c3ccccc23)cc1OC	-7.4	4.2	31.1	-0.3	-11.0	-0.3	nt	nt
SMILES	OX1R antag-1	TAAR1 agonist	OX1R antag-2	TAAR1 antagonist	CHO parental Ca	GalR3 antagonist	OX1R HTRF conf	CHO-K1 HTRF cnt
Cc1ccc(CNC(=O)c2ccc([N+](=O)[O-])o2)cc1	-20.2	3.1	78.3*	3.0	0.5	2.8	22.9	33.4*
O=C(CCC(=O)NNC(=O)c1ccc([N+](=O)[O-])cc1)NCc1ccccc1	-17.6	9.5	90.7*	3.6	-11.5	0.3	32.7	39.1*
CN1CCc2c(sc(NC(=O)c3ccc([N+](=O)[O-])o3)c2C(N)=O)C1	-3.0	1.6	90.4*	-24.3	1.2	2.4	40.0	31.2*
COc1ccc(N2CCN(CC(=O)Nc3nc4c(s3)CC(C)CC4)CC2)cc1 (configuration not stated)	-42.5	-2.7	5.6	10.6	-23.9	-2.3	nt	nt
CC(C(=O)NCCN1C(=O)S/C(=C\c2cccnc2)C1=O)N1C(=O)c2ccccc2C1=O (configuration not stated)	-33.9	0.8	78.8*	2.1	-14.3	3.6	63.9*	40.4*
COC(=O)CNC(c1ccccc1)c1cc(C)ccc1NC(=O)CNC(=O)OCc1ccccc1 (configuration not stated)	-32.5	-0.6	30.0	4.8	-27.1	-7.5	nt	nt
COc1cc(C(c2c(C)[nH][nH]c2=O)c2c(C)[nH][nH]c2=O)cc(Br)c1OC	-16.5	4.2	8.1	13.6	-11.7	-6.0	nt	nt
O=C(/C=C/c1c(Cl)cccc1Cl)NCc1ccco1	-5.9	1.4	7.7	-13.2	-7.1	0.8	nt	nt
CC(=O)Nc1ccc(NC(=O)C2CCCN2S(=O)(=O)c2cccc3nsnc23)cc1 (configuration not stated)	-11.6	0.3	79.5*	0.6	5.4	-1.4	62.5*	35.9*
O=C1S/C(=C/c2ccc(N3CCOCC3)o2)C(=O)N1Cc1ccc(F)cc1	5.9	14.1	18.6	4.8	6.9	-3.1	nt	nt
O=C(NC1CCCC1)c1cccc2c1C(=O)c1ccc(N3CCCCC3)cc1S2(=O)=O	-22.4	9.8	4.4	20.9	-8.9	-5.1	nt	nt
CCN1C(=O)c2ccc(C(=O)Nc3nccs3)cc2C1=O	-13.0	3.2	89.6*	17.1	-23.1	-1.5	28.8	29.1*
COc1ccc(/C=C/C(=O)OCC(=O)NC2CCCCCC2)cc1	nt	1.0	nt	10.0	nt	-2.4	nt	nt
NC(COCc1ccccc1)c1csc(Nc2nncc3ccccc23)n1 (configuration not stated)	nt	25.6	nt	3.1	nt	-1.9	nt	nt
Cc1noc(C)c1CS(=O)(=O)c1ccc([N+](=O)[O-])cc1	-6.8	2.9	106.7*	-0.9	9.6	-2.4	57.5*	58.2*
Cc1noc(/C=C/c2cccnc2)c1[N+](=O)[O-]	-14.5	-1.0	79.3*	-16.7	1.9	-7.5	68.1*	83.6*

Source: PubChem BioAssay (The Scripps Research Institute Molecular Screening Center)
